Assay results as given in ChEMBL document CHEMBL4680124, “2-Styryl-4-aminoquinazoline derivatives as potent DNA-cleavage, p53-activation and in vivo effective anticancer agents” (Eur J Med Chem, 2020).
Activity calls are given as the source filed them. The rule behind the calls is not given here.

Tests used:
[1] = test system: Mus musculus; experiment: Toxicity against BALB/c nude mouse xenografted with human MGC-803 cells assessed as body weight at 10 mg/kg, ip administered every 2 days and measured 3 times per week for 16 days; assay type: organism-based; conditions: in vivo, 384 h, time 16 day
How it was run: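 Male BALB/c nude mice, 6 weeks old, received 5×10^6 MGC-803 cells subcutaneously in the flank. At about 80 mm3, mice were randomized (n = 6/group). They were dosed i.p. every 2 days with vehicle (5% DMSO in saline, v/v) or drug in DMSO/saline at 1.0 or 2.0 mg/mL. Body weight was recorded three times weekly; mean ± SD.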

[2] = test system: MGC-803; experiment: Cell cycle arrest in human MGC-803 cells assessed as accumulation at G1 phase at 0.125 uM after 48 hrs by propidium iodide staining-based flow cytometric analysis (reference value: 46.96 %); assay type: functional
[3] = test system: MGC-803; experiment: Antitumor activity against human MGC-803cells xenografted in BALB/C nude mouse assessed as tumor growth inhibition at 20 mg/kg, ip administered every 2 days and measured 3 times per week for 16 days; assay type: functional; conditions: MGC-803, ip, 384 h, time 16 day, read-out: TGI
How it was run: (§1)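 Male BALB/c nude mice, 6 weeks old, given 5×10^6 MGC-803 cells s.c. in the flank. When tumors reached about 80 mm3, mice were randomized (n = 6/group) and dosed i.p. every 2 days. Vehicle was 5% DMSO in saline. Drug solutions were 1.0 or 2.0 mg/mL (DMSO/saline). Tumor length and width plus body weight were measured three times weekly; volume = lw²/2. Mean ± SD.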

[4] = test system: MGC-803; experiment: Antitumor activity against human MGC-803cells xenografted in BALB/C nude mouse assessed as reduction in tumor volume at 20 mg/kg, ip administered every 2 days and measured 3 times per week; assay type: functional, organism-based; conditions: time 2.0 day; how it was run: as §1
[5] = test system: MGC-803; experiment: Induction of apoptosis in human MGC-803 cells assessed as viable cells at 1 uM measured after 24 hrs by Annexin-V/propidium iodide staining-based flow cytometric analysis (Rvb =92.2 %); conditions: MGC-803, 24 h
[6] = test system: PC-3; experiment: Cytotoxicity against human PC-3 cells assessed as reduction in cell viability preincubated for 48 hrs and measured after 4 hrs by MTT assay; assay type: functional, cell-based
[7] = test system: MGC-803; experiment: Induction of apoptosis in human MGC-803 cells assessed as nuclear fragmentation incubated at 0.5 to 2.5 uM for 24 hrs by Hoechst 33258 staining based analysis; assay type: functional, cell-based; conditions: dose 0.5-2.5 µM
How it was run: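 Cells in six-well plates were treated for the indicated time, then fixed 10 min in 4% paraformaldehyde and washed twice in PBS. Nuclei were stained 5 min with Hoechst 33258, washed twice in PBS and examined by fluorescence microscopy.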

[8] = test system: DNA; experiment: Binding affinity to Escherichia coli pBR322 DNA assessed as intercalation upto 100 uM by agarose gel electrophoresis assay; assay type: nucleic-acid assay; conditions: dose microM <=100
How it was run: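 pBR322 plasmid DNA incubated with compound at 50, 100 or 200 µM for 3 h in TAE buffer. Reaction stopped with loading buffer. Run on 1% agarose gel, stained with ethidium bromide, imaged under UV transillumination. Lane controls: DNA with 1% DMSO (negative), DNA with EB (positive).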

[9] = test system: MGC-803; experiment: Induction of apoptosis in human MGC-803 cells assessed as early apoptotic cells at 0.5 uM measured after 24 hrs by Annexin-V/propidium iodide staining-based flow cytometric analysis (Rvb =0.84%)
[10] = test system: MGC-803; experiment: Cell cycle arrest in human MGC-803 cells assessed as accumulation at S phase at 0.125 uM after 48 hrs by propidium iodide staining-based flow cytometric analysis (reference value: 45.1 %); assay type: functional
[11] = test system: L02; experiment: Cytotoxicity against human HL-7702 cells expressing wild type p53 assessed as reduction in cell viability preincubated for 48 hrs and measured after 4 hrs by MTT assay; assay type: functional, cell-based

Activity [8]: Active
SMILES: NCCCCNc1nc(/C=C/c2ccc([N+](=O)[O-])cc2)nc2ccccc12
Activity [1]: Non-Toxic
Activity [2]: 35.39%
inhibition in vivo at 20 mg/kg [3]: 61.8%
Activity [4]: Active
viability at 1 µM [5]: 55.3%
IC50 [6]: 4.53 µM
Activity [7]: Active
Activity [9]: 14%
Activity [10]: 46.45%
IC50 [11]: 7.46 µM
